Rows were chosen to be rich in hits. Some 3.5% of all compounds tested hit in one or more screens of this group.
AHR activator: AHR activators, primary screen, cell-based, luminescence, luciferase reporter, human. 320,000 compounds, 2.5% hits. AID 2796, 2010. AHR-responsive luciferase reporter cells. activation, % at 5 µM; in the data active means activation above about 47%;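 further: 0% = vehicle wells and 100% = reference agonist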
hK5 inh: human KLK5 protease inhibitors, primary screen, biochemical, 1536-well. Kallikrein-5 (Homo sapiens), Q9Y337. recombinant hK5, fluorogenic AMC substrate cleavage. inhibition, % at 5 µM. 210,000 compounds, 0.59% hits. AID 873, 2007;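 active means inhibition of 40% or more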;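 further: 0% = enzyme controls without compound and 100% = no-enzyme blanks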
Target sequence (Q9Y337 67-293 limits assumed): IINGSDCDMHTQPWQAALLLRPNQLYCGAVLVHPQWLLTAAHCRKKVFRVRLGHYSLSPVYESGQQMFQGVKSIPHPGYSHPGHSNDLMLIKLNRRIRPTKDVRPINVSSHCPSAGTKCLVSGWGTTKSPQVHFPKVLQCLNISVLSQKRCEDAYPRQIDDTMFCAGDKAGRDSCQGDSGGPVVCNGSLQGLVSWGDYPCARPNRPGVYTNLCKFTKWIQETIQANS
Thrombin inh: human alpha-thrombin inhibitors, primary screen, counter-screen for coagulation protease inhibitor project, biochemical, 1536-well, fluorogenic AMC substrate. inhibition, % at 5 µM. Prothrombin (Homo sapiens), P00734. AID 1046, 2008. 220,000 compounds, 0.26% hits. Boc-VPR-AMC fluorogenic substrate cleavage;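 active means inhibition at or above 40%; inactive means inhibition below 40%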;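 further: 0% = enzyme with no compound and 100% = wells without enzyme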
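Assay system: human alpha-thrombin enzyme. Reagent: Boc-VPR-AMC substrate, 15 µM final. Compound dosing: one concentration per compound, 5 µM, with 0.2% DMSO. Incubation: room-temperature reaction. Technique: AMC fluorescence, 355/460 nm. Measure: % inhibition relative to enzyme controls and enzyme-free blanks.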
STAT3 act: IL-6 driven STAT3 reporter potentiators, primary screen, U3A cells, luciferase, luminescence, MLSCN library | IL-6 STAT3-luciferase reporter; 100% = signal with IL-6 EC80 alone | activation (% of control), % at 5.6 µM | 190,000 compounds, 0.91% hits | AID 871, 2007;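 active means activation above the screen-wide mean of compound activation plus 3 SD, cut at about 130% in these data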;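 further: 0% = background luminescence of wells with medium and substrate only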
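Assay system – human STAT1-deficient U3A cells with stable STAT3-luciferase reporter · Also added – IL-6 (33 ng/mL) · Schedule – compound 1 h, then IL-6 6 h at 37 °C · Technique – reporter luminescence signal · Evaluation – % activation versus median of IL-6-stimulated wells · Benchmarks – IL-6-only wells as 100% reference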
FXIa inh 1536: human FXIa protease inhibitors, primary screen, biochemical, 1536-well. 220,000 compounds, 0.14% hits. AID 798, 2007. purified FXIa, Boc-Glu-Ala-Arg-AMC fluorogenic substrate. inhibition, % at 5 µM. Coagulation factor XI (Homo sapiens), P03951;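 active means inhibition of at least 40%; inactive means inhibition below 40%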;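 further: fluorescence of freed AMC excited at 355 nm; 0% = enzyme without compound and 100% = no enzyme blank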
FXIIa inh 1536: human FXIIa protease inhibitors, primary screen, biochemical, 1536-well. Coagulation factor XII (Homo sapiens), P00748. purified FXIIa, Boc-QGR-AMC fluorogenic substrate, 2 h. inhibition, % at 5 µM. 220,000 compounds, 0.3% hits. AID 800, 2007; in the data active means inhibition above about 40%;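 further: 0% = enzyme with no compound and 100% = blank without enzyme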
Active calls of the source: *; . = no result shown.

SMILES	AHR activator	hK5 inh	Thrombin inh	STAT3 act	FXIa inh 1536	FXIIa inh 1536
Cc1ccc(N/N=C(\C#N)C(=N)N2CCCCCC2)cc1	26.1	-12.1	2.8	95.2	-1.2	3.9
CN(c1cccc(NC(=O)CN(c2ccc(C34CC5CC(CC(C5)C3)C4)cc2)S(C)(=O)=O)c1)S(C)(=O)=O	-0.2	-11.0	0.1	103.5	5.1	19.3
C/C(=N\Nc1ccccn1)c1ccc(Br)s1	69.9*	.	.	.	.	.
Nc1nc(Nc2ccccc2)nc(NC2CCCCC2)c1[N+](=O)[O-]	5.2	.	.	.	.	.
Brc1ccc(/C=N/n2cnnc2)s1	2.1	1.6	-2.4	.	-0.8	5.6
Cc1ccc(C(=O)N/N=C\C=C\c2ccccc2[N+](=O)[O-])cn1	58.9*	-6.8	-6.3	91.2	-0.8	6.2
CC(Sc1ccc2c(c1)OCCO2)C(=O)Nc1ccc2c(c1)OCO2 (stereo unspecified)	5.3	-0.5	5.2	92.8	7.5	14.6
O=C1CCCN1CC(=O)N1CCCC(N2CCN(c3cccc(Cl)c3)CC2)C1 (stereo unspecified)	0.7	.	.	.	.	.
Fc1ccccc1-c1nc2ncccc2o1	-4.0	-7.1	-8.9	86.4	-4.2	3.2
O=C(NCCC(=O)N1CCCC1)c1ccccc1Cl	-3.0	.	.	.	.	.
Cc1cc(NS(=O)(=O)c2ccc(NC(=O)C(C)Oc3cc(C)c(Cl)c(C)c3)cc2)no1 (stereo unspecified)	0.0	.	.	.	.	.
OC(COCc1cccs1)CN1CCN(c2cccc(C(F)(F)F)c2)CC1 (stereo unspecified)	0.0	-2.5	1.6	100.3	9.5	10.0
Cc1ccc(C(=O)Nc2ccc(Cl)cn2)cc1S(=O)(=O)N1CCOCC1	9.7	40.8*	18.6	102.8	2.0	23.1
Cc1ccccc1NC(=O)Nc1ccc2c(c1)OCO2	68.2*	.	.	.	.	.
CN1CCN(NC(=O)/C=C/c2cccc(Cl)c2)CC1	-1.5	.	.	.	.	.
O=C(c1ccccc1)C1CN(c2ccccc2)CC1c1ccc(Cl)cc1 (stereo unspecified)	0.4	62.0*	13.7	94.4	6.1	53.7*
Cc1cc(Nc2ccccc2)nn1C(=O)c1ccccc1	8.1	-20.9	1.3	95.8	4.4	11.4
CC(Sc1ncnc2ccccc12)C(=O)Nc1ccc2c(c1)OCO2 (stereo unspecified)	51.2*	31.9	-3.6	87.5	-5.8	0.0
COc1ccc(-c2nn(-c3ccccc3)cc2/C=N/O)cc1	38.0	.	.	.	.	.
Cc1ccc(Oc2c(C=O)c3ccccc3n2C)cc1	6.2	-19.1	0.9	144.8*	2.4	-2.8
Oc1ccc(Cl)cc1-c1cc(-c2ccco2)[nH]n1	47.2*	0.1	3.0	133.9*	3.3	15.7
Cc1ccc2ccc(C3C(=O)c4ccccc4C3=O)nc2c1	58.0*	.	.	165.5*	.	.
CC1Cc2ccccc2N1C(=O)C1CCCCN1S(=O)(=O)c1ccccc1 (stereo unspecified)	3.4	41.3*	31.5	106.0	13.5	30.7
COc1ccc(NC(=O)CCNS(=O)(=O)c2ccccc2F)cc1S(N)(=O)=O	0.6	.	.	.	.	.
Brc1ccc(-c2cnc(-c3cccs3)o2)cc1	65.8*	0.3	-5.3	101.5	-9.9	-19.4
SMILES	AHR activator	hK5 inh	Thrombin inh	STAT3 act	FXIa inh 1536	FXIIa inh 1536
Cc1cc(C)cc(NC(=S)NCc2ccc3[nH]c4c(c3c2)CCCC4)c1	22.0	-9.9	-0.7	110.3	5.0	10.9
CC(=O)Nc1ccc(OC(=O)c2ccc(Br)c([N+](=O)[O-])c2)cc1	-0.3	0.1	-8.6	102.3	-2.6	1.2
O=C(Nc1ccccc1-c1nc2ccccc2[nH]1)c1ccc(N2C(=O)CCC2=O)cc1	49.5*	-12.1	-6.2	82.8	-6.2	2.4
Cc1cc(N)c(-n2cc3c(=O)n(C)c(=O)n(C)c3c2)cc1C	55.7*	-16.0	3.0	105.1	0.8	15.2
Cc1ccc(OCCn2cnc3c2c(=O)n(C)c(=O)n3C)cc1	-0.8	.	.	.	.	.
Cn1nnnc1SCC(=O)Nc1cc(S(=O)(=O)N2CCCCC2)ccc1Cl	1.4	.	.	.	.	.
O=c1c2ccccc2nc2n1-c1ccccc1CCC2	-0.2	-14.5	6.6	98.0	-4.0	16.9
CN(Cc1nc2ccccc2c(=O)[nH]1)C(=O)C1CC(=O)N(c2cccc3ccccc23)C1 (stereo unspecified)	3.6	.	.	.	.	.
COc1ccc(CNC(=O)c2ccc(N3CCC4(CC3)CC(c3ccc(Cl)cc3)=NO4)c(N)c2)cc1	0.6	.	.	.	.	.
O=C(COC(=O)c1ccc(O)cc1)Nc1ccccc1[N+](=O)[O-]	7.8	-6.0	-3.3	86.9	-6.1	1.5
C=CCc1c(C)nc(-c2ccccc2)nc1N/N=C/c1ccncc1	61.4*	-0.4	3.8	94.7	-5.0	5.8
CC(=O)c1c(C)nc(-c2ccccc2)nc1N	76.9*	2.8	-4.4	95.5	-1.7	8.2
CCOC(=O)c1ccc(S(=O)(=O)Nc2cc(C(=O)O)ccc2Cl)cc1	1.3	3.3	-4.9	98.0	-0.1	.
CCSc1nnc(N2C(=O)CC(c3ccsc3)C3=C2CC(C)(C)CC3=O)s1 (stereo unspecified)	1.9	52.6*	9.1	108.4	5.3	18.1
CCCc1cc(=O)n2[nH]c(-c3ccc(C)cc3)cc2n1	68.7*	9.2	-4.2	109.5	6.2	-0.8
OCc1cc(Br)ccc1OCc1nc2ccccc2s1	48.0*	.	.	.	.	.
Oc1ccc(/C=N/N(Cc2ccccc2)c2ccccc2)c(O)c1O	.	127.5*	28.0	104.1	29.0	26.6
NNc1nc2ccc(F)cc2s1	76.7*	42.9*	21.5	123.9	16.8	36.2
COc1ccccc1C1C=C(c2ccc(Cl)cc2)Nc2nc(N3C(=O)CCC3=O)nn21 (stereo unspecified)	0.3	-33.7	50.0*	100.7	3.0	13.4
Cn1c(Cl)cnc1C(O)c1ccccc1 (stereo unspecified)	-0.2	-3.9	3.7	95.1	1.5	4.9
O=C(Cc1c(F)cccc1Cl)NNC(=O)Nc1ccc2c(c1)OCO2	52.9*	.	.	.	.	.
O=C(CSCc1c(Cl)cccc1Cl)Nc1ccc2c(c1)OCO2	47.5*	-10.5	-0.4	93.1	1.7	16.5
Cc1cc(C)c(S(=O)(=O)N(C)CC(=O)NCc2ccncc2)c(C)c1	1.2	-3.1	-14.5	106.0	-1.4	3.7

Compound activity from PubChem.
